Data as given in ChEMBL document CHEMBL4251718, “Isolation of Imaqobactin, an Amphiphilic Siderophore from the Arctic Marine Bacterium Variovorax Species RKJM285” (J Nat Prod, 2018).
The source made the active and inactive calls. The rule behind the calls is not given here.

Key:
[1] = Metal chelating activity assessed as V3+-compound complex formation after 1 hr by LC-HRMS analysis
Summary of the method: (§1)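 500 μg of ligand was dissolved in 1 mL PBS (pH 7.5) and stirred with excess (15 mg) AlCl3, AuCl3 or VCl3 at room temperature for 1 h. Samples went through C18 SPE with a water wash and MeOH elution, were dried, and were redissolved at 500 μg mL−1 in MeOH. Complexes were detected by C18 LC-HRMS using a water/acetonitrile 0.1% formic acid gradient.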

[2] = Metal chelating activity assessed as Al3+-compound complex formation after 1 hr by LC-HRMS analysis; summary of the method: as §1
[3] = Metal chelating activity assessed as Au3+-compound complex formation after 1 hr by LC-HRMS analysis; summary of the method: as §1
Vero = assay: Cytotoxicity against African green monkey Vero cells after 24 hrs by alamar blue assay; format: cell-based; details: chlorocebus sabaeus
Summary of the method: (§2)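 Cytotoxicity was measured with Alamar blue. Fluorescence (ex 560/12, em 590 nm) was read at time zero and 4 h after Alamar blue addition, and IC50 values were calculated from these readings. The free ligand and its Fe(III) and Ga(III) complexes were tested.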

Keratinocyte = assay: Cytotoxicity against human epidermal keratinocytes after 24 hrs by alamar blue assay; summary of the method: as §2
Staphylococcus aureus = assay: Antibacterial activity against methicillin-resistant Staphylococcus aureus ATCC 33591 after 22 hrs by microbroth dilution method; format: functional, organism-based; details: ATCC 33591, 22 h
Summary of the method: (§3)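 CLSI broth microdilution, run in triplicate. OD600 was read at time zero and again after 22 h at 37 °C, and percent growth inhibition was calculated from these readings. The free ligand and its Fe(III) and Ga(III) complexes were tested.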

Enterococcus faecium = assay: Antimicrobial activity against vancomycin-resistant Enterococcus faecium EF379 after 22 hrs by micro broth dilution assay; format: functional, organism-based; details: EF379, 22 h; summary of the method: as §3
Staphylococcus warneri = assay: Antimicrobial activity against Staphylococcus warneri ATCC 17917 after 22 hrs by micro broth dilution assay; format: functional, organism-based; details: ATCC 17917, 22 h; summary of the method: as §3
Proteus vulgaris = assay: Antimicrobial activity against Proteus vulgaris ATCC 12454 after 22 hrs by micro broth dilution assay; format: functional, organism-based; details: ATCC 12454, 22 h; summary of the method: as §3

## CCCCCCCCCCCC(=O)NC(CCCN(O)C=O)C(O)C(C)C(=O)N[C@@H](CO)C(=O)N[C@@H]1CCCN(O)C(=O)CC(C)OC(=O)[C@H]([C@@H](O)C(=O)O)NC(=O)[C@H]([C@@H](C)O)NC1=O (some centres undefined)
[1]
  Activity: Active
[2]
  Activity: Active
[3]
  Activity: Active
Vero
  Activity: Non-Toxic
Keratinocyte
  Activity: Non-Toxic
Staphylococcus aureus
  IC50: 35 µM
Enterococcus faecium
  IC50: 11 µM
Staphylococcus warneri
  IC50: 28 µM
Proteus vulgaris
  IC50: 14 µM
